Source: PubChem BioAssay
Sampled rows, rich in hits. Any-hit rate of the full collection: about 5.1%.
STAT1 inh: inhibitors of IFN-gamma induced STAT1 signaling. NIH 3T3 STAT1-luciferase reporter, luminescence. inhibition, % at 5.5 µM. 200,000 tested, 0.35% active;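 active = inhibition above a set limit, the mean inhibition across all tested compounds plus 3 SD, cut at about 34% in these data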;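 note: 0% = IFN-gamma with DMSO and 100% = IFN-gamma with 300 µM nifuroxazide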
STAT3 activator: STAT3 signaling activation. U3A cells, IL-6 STAT3-luciferase reporter, luminescence; 100% = signal with IL-6 EC80 alone. AID 871. 190,000 tested, 0.91% active. activation (% of control), % at 5.6 µM;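 active = activation above the screen-wide mean of compound activation plus 3 SD, cut at about 130% in these data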;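 note: 0% = background luminescence of wells with medium and substrate only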
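Material: STAT3-luciferase reporter U3A cells. Controls: IL-6-treated wells, 100% activation. Read-out: % activation versus median of IL-6-stimulated wells. Probe or stimulus: IL-6 stimulus at 33 ng/mL final. Timing: compound 1 h, then IL-6 6 h at 37 °C. Signal: reporter luminescence signal.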
NF-kB expr up: NF-kB expression increase, human neuronal cells | fold change at 12.5 µM | NF-kB reporter expression; active compounds read high | 190,000 tested, 1.6% active; in the data active = fold change above about 3.3
STAT3 blocker: STAT3 signaling inhibition | U3A cells, IL-6 STAT3-luciferase reporter, luminescence; host cell line lacks STAT1 | inhibition, % at 5.5 µM | 190,000 tested, 0.89% active | AID 862;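 active = inhibition above the mean inhibition across all screened compounds plus 3 SD, cut at about 44% in these data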;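 note: 0% = DMSO only wells and 100% = 100 µM nifuroxazide control wells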
STAT1 activator: activators of IFN-gamma induced STAT1 signaling. NIH 3T3 STAT1-luciferase reporter, luminescence; 100% = IFN-gamma alone, no compound. activation (% of control), % at 5.5 µM. 200,000 tested, 2.6% active;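 active = activation above the screen-wide mean activation plus 3 SD, cut at about 130% in these data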;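 note: raw ratio to IFN-gamma control signal so 100% means no change and 0% no light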
APP 5'UTR act: APP 5'UTR luciferase reporter activation. 190,000 tested, 1% active. AID 1276. activation, % at 2 µM. SH-SY5Y APP 5'UTR luciferase reporter, luminescence; zero percent = DMSO vehicle wells;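 active = activation above a set limit, based on mean plus 3 SD of controls, cut at about 140% in these data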
STAT1 activ conf: STAT1 activation, confirmation assay; shares compounds with STAT1 activator; 1,200 tested, 97% active; NIH 3T3 STAT1-luciferase reporter, IFN-gamma potentiation, luminescence; 100% = IFN-gamma EC80 alone, no compound; AID 1262; activation (% of control), % at 5.7 µM;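 active = activation above a set limit carried over from the earlier primary STAT1 screen, cut at about 140% in these data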;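 note: simple ratio to median IFN-gamma plus DMSO wells so 0% means no light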
NFkB act: counter-screen for STAT1 activators: NF-kappaB activation. shares compounds with STAT1 activator. HEK293T NF-kB luciferase reporter, TNF-alpha stimulated, luminescence; 100% = TNF-alpha with vehicle only. activation (% of control), % at 5.7 µM. 1,200 tested, 43% active. AID 1306;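 active = activation above the mean of solvent-only control wells plus 3 SD, set per campaign, cut at about 130% in these data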;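 note: TNF-alpha given at a submaximal dose yielding about 80% of full reporter signal; values are well signal over median control so 100% means no change and 0% no light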
STAT3 act STAT1c: counter-screen for STAT1 activators: human STAT3 activation | shares compounds with STAT1 activator | 1,200 tested, 46% active | U3A cells STAT3-luciferase reporter, IL-6, luminescence; cells lack STAT1; 100 = IL-6 alone, no compound effect | activation (% of control), % at 5.7 µM;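 active = activation above the solvent-only control well mean plus 3 SD, set per plate batch, cut at about 110% in these data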;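 note: 0% = no luminescence and 100% = median IL-6 plus DMSO wells; higher means more STAT3 reporter activation so hits are non-selective activators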
Active calls of the source: *; x = no result shown.

SMILES | STAT1 inh | STAT3 activator | NF-kB expr up | STAT3 blocker | STAT1 activator | APP 5'UTR act | STAT1 activ conf | NFkB act | STAT3 act STAT1c
S=c1[nH]nc(-c2ccccn2)n1/N=C/c1ccc(Br)s1 | 3.8 | 99.7 | 1.07 | -4.0 | 96.5 | -10.9 | x | x | x
O=C1CC(c2ccccc2)CC(O)=C1C=Nc1ccccc1 (stereo unspecified) | -10.6 | 103.3 | 1.25 | -1.7 | 109.3 | 9.1 | x | x | x
COc1ccc(NC(=S)Nc2ccc3nccnc3c2)cc1 | -58.8 | 99.2 | 0.98 | 6.2 | 153.3* | 23.9 | 141.1* | 109.3 | 98.5
COc1ccc(-c2csc(NC(=O)c3nc(-c4ccccc4)oc3C)n2)cc1 | -1.6 | 91.9 | 0.93 | 20.4 | 101.4 | 2.8 | x | x | x
CC(=O)N1N=C(c2ccc(C)cc2)OC1c1ccc(Br)cc1 (stereo unspecified) | -59.9 | 113.2 | 3.03 | -13.1 | 153.5* | 37.8 | 181.6* | 147.8* | 116.7*
OC1CCN(c2c3c(nc4cc(-c5cccc(F)c5)nn24)CCCC3)CC1 | -18.1 | 108.8 | 0.68 | -3.6 | 118.3 | -4.9 | x | x | x
Cc1cccn2cc(-c3ccc(S(=O)(=O)N4CCOCC4)cc3)nc12 | 4.0 | 85.6 | 0.98 | 20.9 | 96.3 | -9.2 | x | x | x
COC(=O)c1sc2nc(C)nc(SCC(=O)N3CCC(C(=O)O)CC3)c2c1C | -11.2 | 100.9 | 1.01 | -0.5 | 111.1 | 2.4 | x | x | x
Cc1nnc(SCC(=O)Nc2cc(-c3cc(C)c(C)cc3C)nn2-c2ccccc2)s1 | 9.3 | 102.0 | 0.89 | -5.0 | 91.8 | -6.5 | x | x | x
CCc1ccc(NC(=O)N2CCC(c3ccccc3)C2)cc1 (stereo unspecified) | -65.8 | 99.3 | 4.32* | 6.9 | 161.0* | 164.0* | 182.4* | 132.8 | 108.6
Cc1ccccc1CSc1n[nH]c(NS(=O)(=O)c2ccccc2)n1 | -0.4 | 85.9 | 1.25 | 20.1 | 100.3 | 2.9 | x | x | x
O=C(CCC(=O)Nc1ccccc1)NNC(=O)COc1ccccc1 | -6.2 | 113.2 | 0.99 | -18.6 | 105.6 | -2.2 | x | x | x
N/C(=N\OC(=O)Cc1ccccc1)c1cccnc1 | -4.7 | 91.8 | 1.64 | 15.8 | 104.2 | 5.1 | x | x | x
CSc1nnc(C)c(=O)n1COC(=O)/C=C/c1ccccc1 | 10.1 | 95.1 | 1.18 | 13.0 | 90.3 | -11.5 | x | x | x
Clc1ccc(OCc2nc(-c3ccncc3)no2)c(Cl)c1 | -80.8 | 100.6 | 5.81* | 2.7 | 174.2* | 143.8* | 229.8* | 141.6* | 115.6*
COc1ccc(/C=N/Nc2ncc(Br)cn2)c(OC)c1 | -73.2 | 84.8 | 3.72* | 20.0 | 165.2* | 41.6 | 204.2* | 133.6* | 113.7*
CC(=O)Nc1nc(C)c(-c2csc(Nc3ccccn3)n2)s1 | -97.5 | 111.6 | 1.67 | -7.2 | 191.0* | 101.5 | 221.1* | 142.3* | 120.5*
O=C(Nc1ccc2nc3ccccc3nc2c1)c1ccccc1 | -99.8 | 79.1 | 3.78* | 26.5 | 190.0* | 197.9* | 229.9* | 135.9* | 99.8
CCc1cc2c(=O)c(-c3ccc4c(c3)OCCO4)coc2cc1OS(C)(=O)=O | -61.9 | 107.6 | 2.28 | -5.5 | 155.8* | 86.9 | 159.7* | 137.3* | 117.1*
CCN(CC)C(=S)SCC(=O)c1c(C)[nH]c2ccccc12 | -6.9 | 90.7 | 1.03 | 6.4 | 106.3 | -2.6 | x | x | x
CC(=O)c1ccc(-c2ccc(C(=O)NC3CCCCCC3)o2)cc1 | -11.2 | 101.1 | 1.01 | 3.5 | 110.4 | -16.4 | x | x | x
COc1cccc(-c2noc(CCCC(=O)Nc3ccc(C(N)=O)cc3)n2)c1 | 1.5 | 110.8 | 1.33 | -10.7 | 98.1 | 14.5 | x | x | x
COc1ccc(-n2ncc3c(Nc4cccc(C)c4)ncnc32)cc1 | -18.6 | 97.6 | 1.72 | 9.1 | 118.0 | 98.0 | x | x | x
Cc1sc(NC(=O)c2ccco2)c(C(c2cccnc2)N2CCN(CCO)CC2)c1C (stereo unspecified) | -8.1 | 95.7 | 0.85 | 14.8 | 105.7 | 4.3 | x | x | x
COc1ccc2oc(-c3ccco3)cc(=O)c2c1 | -65.1 | 81.6 | 1.29 | 28.5 | 160.3* | 83.0 | 183.1* | 122.4 | 105.4
SMILES | STAT1 inh | STAT3 activator | NF-kB expr up | STAT3 blocker | STAT1 activator | APP 5'UTR act | STAT1 activ conf | NFkB act | STAT3 act STAT1c
CCOC(=O)N1CCN(C(=O)c2cc3c(s2)-c2ccc(Cl)cc2S(=O)(=O)C3)CC1 | 3.0 | 96.3 | 0.95 | 9.2 | 94.7 | 7.2 | x | x | x
N#C/C(=C\c1ccc(N2CCOCC2)cc1)c1ccccc1 | -82.3 | 101.2 | 2.52 | 1.2 | 173.5* | 207.7* | 225.7* | 142.8* | 108.5
Cc1nc(C/C(=N\N)c2ccc(O)cc2O)cs1 | 0.8 | 108.9 | 1.11 | -10.3 | 99.9 | 14.7 | x | x | x
Cc1[nH]n(C(N)=S)c(=O)c1N=Nc1ccc2ccccc2c1 | -78.2 | 128.3 | 5.86* | -29.9 | 172.3* | 134.0 | 208.3* | 123.1 | 146.3*
Cc1ccc(/C(N)=N/OC(=O)c2ccc3c(c2)OCO3)cc1 | -63.2 | 105.4 | 4.96* | -9.2 | 156.2* | 142.4* | 185.9* | 136.3* | 105.5
O=C(CCC(=O)N(CC(=O)NC1CCCC1)Cc1cccs1)Nc1nccs1 | 3.2 | 93.1 | 0.97 | 12.3 | 95.6 | -12.8 | x | x | x
O=c1[nH]c2ccccc2nc1/C=C/c1ccc(F)cc1 | -66.9 | 99.2 | 1.82 | 5.3 | 158.6* | 106.8 | 165.8* | 129.6 | 107.3
COc1ccc(-n2ncc3c(NCc4ccco4)ncnc32)cc1 | -67.9 | 93.5 | 3.22 | 11.5 | 162.2* | 95.4 | 185.2* | 138.0* | 114.5*
CC1(C)C/C(=N\NC(=S)Nc2ccccc2F)c2cc(O)ccc2O1 | 13.3 | 96.7 | 0.99 | 10.5 | 86.4 | -4.1 | x | x | x
CCCCOC(=O)Nc1ccc2c(C)cc(=O)oc2c1 | -72.0 | 89.8 | 5.82* | 15.1 | 166.1* | 137.7* | 196.6* | 143.8* | 103.7
CCn1cc(C(=O)N2CCc3ccccc32)c(=O)c2cc(S(=O)(=O)N(C)C3CCCCC3)ccc21 | 2.4 | 107.2 | 0.36 | -4.3 | 97.8 | 17.2 | x | x | x
O=C(/C=C/Nc1ccc(Oc2ccccc2Cl)cc1)c1ccco1 | -60.2 | 105.2 | 6.21* | -3.9 | 155.2* | 92.7 | 177.8* | 143.8* | 135.1*
Cc1ccc(C(=O)Nc2ccc(-c3csc(C)n3)cc2)cc1 | -71.6 | 92.5 | 2.61 | 12.5 | 163.5* | 185.6* | 187.5* | 133.0 | 92.9
Cc1ccc(NC2=CC(=O)C(=O)c3ccccc32)cc1 | -22.4 | 105.0 | 1.99 | -1.6 | 120.5 | 30.4 | x | x | x
CN1C(=O)SC(Nc2cccc3ccccc23)C1=O (stereo unspecified) | -1.5 | 98.8 | 1.25 | 4.7 | 98.7 | 4.6 | x | x | x
